RGS4 pot – RGS4 potentiation or activation. B-score at 10 µM. AID 463111. actives 0.92% (n = 310,000). HEK293 M3R/inducible RGS4, carbachol calcium flux Fluo4; active compounds read low;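 active means B-score of the integrated calcium signal more than 4 SD below the library mean, with starting fluorescence not abnormally high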;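 further: negative B-score means reduced calcium response which marks RGS4 activation or potentiation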
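Assay system: HEK293 FlpIn-TREx cells, stable M3R, doxycycline-inducible RGS4 / Probe or stimulus: carbachol, ECmax concentration / Times: overnight RGS4 induction, 30 min dye load 37 °C, 20 min compound RT / Signal: kinetic calcium fluorescence imaging with Fluo4-AM dye, 2 µM / Measure: Agonist-evoked peak-minus-minimum fluorescence over baseline, integrated ratio, B score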
MrgX1 antag – antagonists of human MrgX1 receptor | B-score at 10 µM | Q96LB2 | AID 588676 | MRGX1-HEK293 calcium flux, Fluo-4, BAM8-22 antagonism; active compounds read low | actives 1.3% (n = 310,000);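 active means calcium-response B-score plate-corrected more than 3 library SD below zero, starting fluorescence within 5 deviations, no agonist response on first addition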;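 further: peak minus trough fluorescence over baseline after final BAM8-22 challenge near maximal dose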
RGS4 inh – human RGS4 inhibition | actives 0.45% (n = 310,000) | B-score at 10 µM | HEK293 M3R/RGS4 inducible, Fluo-4 calcium flux; active compounds read high; triggered by carbachol at its EC20 | P49798;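 active means B-score, a plate-corrected calcium signal, over three deviations above library mean, with baseline fluorescence within five deviations of library mean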;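 further: RGS4 expression induced by doxycycline in cells with stable M3 receptor; B-score is computed from the integrated fluorescence ratio over baseline after carbachol; higher B-score means a larger calcium signal and so more RGS4 inhibition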
Target sequence (P49798 whole entry, looked up): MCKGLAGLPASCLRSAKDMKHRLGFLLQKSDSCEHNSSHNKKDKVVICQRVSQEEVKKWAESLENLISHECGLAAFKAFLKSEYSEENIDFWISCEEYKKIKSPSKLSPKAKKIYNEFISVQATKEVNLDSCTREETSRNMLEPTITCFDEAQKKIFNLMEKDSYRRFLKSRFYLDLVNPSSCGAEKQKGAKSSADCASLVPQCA
PHOSPHO1 block – inhibitors of human PHOSPHO1 phosphatase. recombinant PHOSPHO1, absorbance phosphatase assay. inhibition, % at 13.3 µM. Q8TCT1. actives 1.1% (n = 290,000); in the data active means inhibition above about 60%
MrgX1 agonist – activates human MrgX1 receptor signaling; Q96LB2; MrgX1-HEK293 cells, Fluo-4 calcium fluorescence, agonist mode; active compounds read high; B-score at 10 µM; actives 0.44% (n = 310,000); AID 588627;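 active means calcium response B-score plate-corrected fluorescence ratio at least 3 library SD, with starting fluorescence B-score inside 5 SD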
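Material: HEK293 cells stably expressing human MrgX1 receptor | Quantity: 15,000 cells per well | Times: Cells plated overnight, dye loaded 0.5 h 37 °C, 0.5 h room temperature | Measured by: Kinetic Fluo-4 NW fluorescence of intracellular calcium | Control set: Positive and negative controls per plate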
MrgX1 PAM – human MrgX1 positive allosteric modulation, primary screen. Q96LB2. MrgX1-HEK293, Fluo-4 calcium flux, FDSS; active compounds read high. B-score at 10 µM. actives 0.63% (n = 310,000). AID 588675;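 active means plate-corrected calcium response at least 3 library SD above typical, normal starting fluorescence, not activating the receptor alone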;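 further: compound read alongside a low EC10 to EC30 dose of BAM8-22 agonist; peak minus trough fluorescence over baseline measured at the second addition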
* marks the source's active call; other numbers are inactive results; i = inactive; . = not tested or not shown. Shown are actives, neighbours in structure and some others; about 4.5% of the full set was active somewhere.

SMILES | RGS4 pot | MrgX1 antag | RGS4 inh | PHOSPHO1 block | MrgX1 agonist | MrgX1 PAM
COc1ccc(Cc2noc(CN(C)CC3(N4CCOCC4)CCCCC3)n2)cc1OC | i | i | i | 44 | i | i
O=C(NCc1ccccn1)c1ccc(Cl)cc1Cl | i | i | i | 10 | i | i
OCCN1CCN(C(=S)c2ccc(Cl)cc2)CC1 | i | i | i | 31 | i | i
NC(=O)c1ccsc1NC(=O)CS(=O)(=O)c1ccc(F)cc1 | i | i | i | . | i | i
O=C(CSc1nnc2c(n1)[nH]c1ccccc12)Nc1ccc2c(c1)OCO2 | i | i | i | 78* | i | i
Cc1ccc2nc(Cl)c3nnnn3c2c1 | i | i | i | -14 | i | 8.7*
CCN(c1ccccc1)S(=O)(=O)c1ccc(Cl)c(C(=O)OCC(=O)c2[nH]c(C)c(C(C)=O)c2C)c1 | -7.2* | i | i | -5 | i | i
CCCCn1c(N)c(N(CC(C)C)C(=O)CCNC(=O)c2ccc(Br)cc2)c(=O)[nH]c1=O | i | i | i | . | i | i
O=[N+]([O-])c1ncccc1OCc1ccccc1Br | i | i | i | 6 | i | i
O=c1cc(-c2ccccc2)c2c(O)cc(O)cc2o1 | i | i | i | 3 | 29* | i
COc1cccc(-n2sc3c(c2=S)-c2cc(OC)ccc2NC3(C)C)c1 | i | i | i | 88* | i | i
Cc1ccc(S(=O)(=O)NCC(=O)OCc2nnc(-c3ccccc3)o2)cc1 | i | i | i | 65* | i | i
COCC(=O)N1CCC(Oc2ccc(C(=O)N3CCCCCC3)cc2)CC1 | i | i | i | 43 | i | i
CN1CCc2c(sc3c2C(=O)NC(c2cccc(OC(=O)c4cccs4)c2)N3)C1 (stereo not drawn) | i | i | i | -14 | i | i
Cc1ccc(S(=O)(=O)N2CCOCC2)cc1NC(=O)CSc1n[nH]c(N)n1 | i | i | i | 28 | i | i
CC1(C(=O)N2CC3(CC(c4ccccc4)=NO3)C[C@H]2C(=O)NCC(N)=O)CC1 (stereo partly drawn) | i | -5.6* | i | 15 | i | i
CCN1/C(=C/C=C/c2sc3ccccc3[n+]2CC)Sc2ccccc21 | -7* | -4.6* | i | . | i | i
COc1cc2c(cc1OC)/C(=C/C(=O)c1ccc(OC)c([N+](=O)[O-])c1)NCC2 | -7.3* | -4.6* | i | 36 | i | i
COC(=O)/C=C1\N/C(=N\c2nc(C)cc(C)n2)N(c2ccc(C)c(C)c2)C1=O | i | i | i | -7 | i | i
Cn1nc(C(=O)Nc2ccccc2N2CCCC2)c2ccccc2c1=O | i | i | i | 0 | i | 12*
O=C(O)CC(Cn1[nH]nnc1=S)c1ccccc1 (stereo not drawn) | i | i | i | 94* | i | i
CC1(C)Cc2c(C#N)c(NC3CCCCC3)nc(-c3ccco3)c2CO1 | i | i | i | 2 | 29* | i
CCCc1[nH]n(-c2ccc(F)cc2)c(=O)c1C=Nc1ccc(C)cc1 | i | i | i | -2 | i | i
COc1cccc(C2C(C(=O)c3cc4cccc(OC)c4o3)=C(O)C(=O)N2c2cc(C)on2)c1OC (stereo not drawn) | i | i | i | 14 | i | i
COc1ccc(/C=N/NC(=O)c2cc3c(ccc4ccccc43)o2)c(OC)c1 | -8* | . | i | . | . | .
CCOC(=O)C1CCCN(Cc2cccs2)C1 (stereo not drawn) | i | i | i | 73* | i | i
CCOC(=O)C(Cc1ccccc1)NC(=O)Cn1nnc(-c2ccc(SC)cc2)n1 (stereo not drawn) | i | -6.9* | i | 12 | i | i
O=C(CSc1nc2ccccc2s1)CSc1nc2ccccc2s1 | i | i | i | 60* | i | i
CCCN1CCc2c(sc3nc(SCC)n(-c4ccc(OC)cc4)c(=O)c23)C1 | i | . | i | 32 | . | .
O=C(Cn1nnc(-c2cccs2)n1)NCc1ccccc1 | i | i | i | 23 | i | i
